SMILES strings stand for the structures.

Assay [1] is filed under the species Rattus norvegicus. Description: Concentration required to inhibit insulin release in rat pancreatic islets by 50% upon incubation with the compound at 37 degree C for 90 mins. It is filed as functional, organism-based. The following applies: 1.5 h. Put shortly: (§1)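 Islets isolated by collagenase digestion from fed Wistar rats (180–220 g); groups of 10 preincubated 30 min at 37 °C in bicarbonate-buffered salt medium with 2.8 mM glucose and 0.5% albumin, gassed O2/CO2 95:5. Then incubated 90 min at 37 °C with 16.7 mM glucose plus drug. Insulin measured by radioimmunoassay; release expressed as % of drug-free 16.7 mM glucose control. IC50 estimated.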

The species entered for assay [2] is Rattus norvegicus. Briefly: Percent residual insulin release in rat pancreatic islets upon incubation with the compound (1 uM) at 37 degree C for 90 mins. It is filed as functional. Put shortly:
as §1

For assay [3], the species on record is Rattus norvegicus. Description: Percent residual insulin release in rat pancreatic islets upon incubation with the compound (10 uM) at 37 degree C for 90 mins. The assay is classed as functional. In short, it runs like this:
as §1

For assay [4], the species on record is Rattus norvegicus. Briefly: Percent residual insulin release in rat pancreatic islets upon incubation with the compound (0.1 uM) at 37 degree C for 90 mins. The assay is classed as functional. Put shortly: as §1
The species named for assay [5] is Rattus norvegicus. Description: Ratio of EC50 required to relax KCl induced rat aorta ring contractions to that of IC50 required to inhibit insulin release in rat pancreatic islets. It is filed as functional.
The species named for assay [6] is Rattus norvegicus. Description: Concentration required to relax KCl induced rat aorta ring contractions by 50% upon incubation with the compound at 37 degree C for 90 mins. It is filed as functional, organism-based. The settings on record: 1.5 h. In short, it runs like this:
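Endothelium-denuded transverse aortic rings (3–4 mm) from fed Wistar rats (180–220 g); isometric tension recorded by force transducer. After 60 min equilibration, rings contracted with 30 mM KCl; at stable tension, drug added cumulatively until maximal relaxation or 0.3 mM. Relaxation expressed as % of KCl contraction; EC50 taken from dose–response curves; mean ± SEM (n).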

For assay [7], the species on record is Rattus norvegicus. Briefly: Percent residual insulin release in rat pancreatic islets upon incubation with the compound (50 uM) at 37 degree C for 90 mins. The assay is classed as functional. In short, it runs like this:
as §1

For `CC(C)NC1=NS(=O)(=O)c2cc(Cl)ccc2N1`, it took 0.73 µM to reach half-maximal inhibition in assay [1] (IC50). For the same molecule, the Release turned out to be 36.2% in assay [2], 4.9% in assay [3] and 90.4% in assay [4]. Also, in assay [5], the Selectivity was found to be 49.7.
The molecule `CC(C)NC1=NS(=O)(=O)c2cc(F)ccc2N1` came in with an IC50 in assay [1] of 0.76 µM. In assay [6], this molecule yielded an EC50 of 43.1 µM. The values for the Release in assay [2], in assay [3] and in assay [4] were 47.3%, 3.7% and 96.9%, respectively. Further, the Selectivity in assay [5] came to 56.7.
`O=S1(=O)N=C(NC2CCC2)Nc2cc(Cl)c(F)cc21` gave an IC50 in assay [1] of 0.23 µM. Also, in assay [6], a half-maximal effect (EC50) was put at 39.9 µM. The Release in assay [2] stood at 15.3%; in assay [3] it was 12.8%; in assay [4] it was 74.5%. Moreover, in assay [5], the Selectivity was found to be 173.5.
The molecule `O=S1(=O)NC(NC2CCC2)=Nc2cc(Cl)c(Br)cc21` had an IC50 in assay [1] of 1.21 µM. Besides, a half-maximal response in assay [6] (EC50) required 6.6 µM. The figures for the Release in assay [2] and in assay [3] were 57.2% and 9.5%, respectively. In assay [5], the Selectivity is 5.5.
In the case of `O=S1(=O)NC(NC2CC2)=Nc2cc(Cl)c(Cl)cc21`, 3.34 µM corresponded to half-maximal inhibition in assay [1] (IC50). The EC50 in assay [6] is over 30 µM. Moreover, the figures for the Release in assay [2] and in assay [3] were 92.5% and 17.6%, respectively. In addition, in assay [5], the Selectivity is recorded as over 9.
In assay [1], `O=S1(=O)NC(NC2CCC2)=Nc2cc(Cl)c(Cl)cc21` returned an IC50 of 1.25 µM. This molecule also gave an EC50 in assay [6] of 12.6 µM. Further, the Release was 58.1% in assay [2] and 8.4% in assay [3]. Also, the Selectivity in assay [5] worked out at 10.1.
Regarding `CCCNC1=NS(=O)(=O)c2cc(Cl)c(Cl)cc2N1`, in assay [1], half-maximal inhibition (IC50) was put at 1.37 µM. The same molecule had an EC50 in assay [6] of 4.7 µM. Also, the Release is reported as 60.2% in assay [2] and 9.9% in assay [3]. Further, the Selectivity in assay [5] came out at 3.4.
The molecule `C=CCNC1=Nc2cc(Cl)c(Cl)cc2S(=O)(=O)N1` displayed an IC50 in assay [1] of 1.89 µM. This molecule showed an EC50 in assay [6] of 1.2 µM. Also, the Release in assay [2] is 68.5%; in assay [3] it was 13.5%. Also, the Selectivity in assay [5] is recorded as 0.63.
Consider `COc1ccc2c(c1)S(=O)(=O)NC(NC(C)C)=N2`, for which the IC50 in assay [1] was found to be 1.75 µM. In addition, the results for the Release in assay [2] and in assay [3] were 67.6% and 8.5%, respectively. Besides, the Selectivity in assay [5] is on record as 156.6.
In assay [1], `CCNC1=NS(=O)(=O)c2cc(OC)c(Cl)cc2N1` displayed an IC50 of 0.48 µM. In assay [6], this molecule registered an EC50 of 8.1 µM. Moreover, the Release in assay [2] was found to be 38%; in assay [3], 7.2%; in assay [4], 85.3%. The Selectivity in assay [5] came to 16.9.
Turning to `CC(C)NC1=NS(=O)(=O)c2cc(F)c(NC(C)C)cc2N1`, the EC50 in assay [6] was over 200 µM. In assay [7], this molecule returned a Release of 70.1%.
Consider `CC(C)CNC1=NS(=O)(=O)c2cc(F)c(F)cc2N1`, for which half-maximal inhibition in assay [1] (IC50) was put at 5.68 µM. In addition, the concentration giving a half-maximal response (EC50) in assay [6] is over 30 µM. For the same molecule, the Release in assay [2] is recorded as 86.9%; in assay [3], 42.3%. For the same molecule, in assay [5], the Selectivity is on record as over 5.3.
With `COc1cc2c(cc1Cl)NC(NC1CCC1)=NS2(=O)=O`, the IC50 in assay [1] stood at 0.51 µM. For the same molecule, the EC50 in assay [6] was 23.4 µM. Besides, the Release in assay [2] is recorded as 38.1%; in assay [3], 9.2%; in assay [4], 90%. Besides, in assay [5], the Selectivity is 45.9.
`CC(C)NC1=NS(=O)(=O)c2cc(F)c(Cl)cc2N1` had an IC50 in assay [1] of 0.16 µM. Besides, in assay [6], the EC50 worked out at 41.5 µM. The results for the Release in assay [2], in assay [3] and in assay [4] were 5.7%, 7% and 64.4%, respectively. In assay [5], the Selectivity was 259.4.
For the molecule `CCCNC1=NS(=O)(=O)c2cc(F)c(Cl)cc2N1`, in assay [1], the IC50 amounted to 0.52 µM. This molecule also gave an EC50 in assay [6] of 45.3 µM. Besides, the Release is 37.6% in assay [2], 7.5% in assay [3] and 92% in assay [4]. Moreover, in assay [5], the Selectivity is 87.1.
With `CCCNC1=NS(=O)(=O)c2cc(F)c(NCCC)cc2N1`, the Release in assay [7] is given as 104.1%.
`COc1cc2c(cc1Cl)NC(NC(C)C)=NS2(=O)=O` registered an IC50 in assay [1] of 0.24 µM. Besides, the EC50 in assay [6] came to 37 µM. Further, the Release in assay [2] stood at 20.6%; in assay [3], 7.7%; in assay [4] it was 73.8%. The Selectivity in assay [5] is 154.2.
Regarding `CC(C)NC1=NS(=O)(=O)c2cc(Br)ccc2N1`, 0.47 µM corresponded to half-maximal inhibition in assay [1] (IC50). In assay [6], it took 4.8 µM to reach a half-maximal effect (EC50). For the same molecule, the Release in assay [2] is on record as 34.9%; in assay [3], 8.1%; in assay [4], 91%. In assay [5], the Selectivity is reported as 10.2.
In assay [1], `CCNC1=NS(=O)(=O)c2cc(Cl)c(Cl)cc2N1` displayed an IC50 of 0.25 µM. The molecule further gave an EC50 in assay [6] of 1 µM. For the same molecule, the Release was 8.5% in assay [2], 9.1% in assay [3] and 83.4% in assay [4]. The Selectivity in assay [5] is 4.
In the case of `CC(C)NC1=NS(=O)(=O)c2cc(Br)c(Cl)cc2N1`, the IC50 in assay [1] was 0.26 µM. This molecule also registered an EC50 in assay [6] of 5.6 µM. The Release turned out to be 25.7% in assay [2], 7.5% in assay [3] and 73.3% in assay [4]. In addition, the Selectivity in assay [5] is recorded as 21.5.
For the molecule `CC(C)NC1=NS(=O)(=O)c2cc(Cl)c(Cl)cc2N1`, 0.28 µM corresponded to half-maximal inhibition in assay [1] (IC50). The midpoint of the response in assay [6], the EC50, lay at 2.3 µM. In addition, the Release in assay [2] is recorded as 13.2%; in assay [3] it was 6.3%; in assay [4], 84.9%. Also, the Selectivity in assay [5] was 8.2.
Turning to `CCNC1=NS(=O)(=O)c2cc(F)c(Cl)cc2N1`, it took 0.2 µM to reach half-maximal inhibition in assay [1] (IC50). The molecule also returned an EC50 in assay [6] of 42.4 µM. For the same molecule, the values for the Release in assay [2], in assay [3] and in assay [4] were 7.3%, 12.7% and 73.1%, respectively. Also, the Selectivity in assay [5] turned out to be 212.
As for `O=S1(=O)N=C(NC2CCC2)Nc2cc(NC3CCC3)c(F)cc21`, in assay [7], the Release came to 88.6%.
As to `CCCCCCNC1=NS(=O)(=O)c2cc(Cl)c(Cl)cc2N1`, the EC50 in assay [6] was over 300 µM. The molecule also gave a Release in assay [3] of 95.2%.
`CCNC1=NS(=O)(=O)c2cc(Br)c(Cl)cc2N1` displayed an IC50 in assay [1] of 0.27 µM. In addition, the midpoint of the response in assay [6], the EC50, lay at 3.3 µM. Moreover, the Release came out at 19.7% in assay [2], 7.9% in assay [3] and 79.5% in assay [4]. Moreover, in assay [5], the Selectivity amounted to 12.2.
In turn, `CCNC1=NS(=O)(=O)c2cc(F)c(F)cc2N1` gave an IC50 in assay [1] of 0.37 µM. Further, the response in assay [6] was half-maximal at 66.7 µM (EC50). The Release is listed as 22% in assay [2], 10.5% in assay [3] and 94.5% in assay [4]. Moreover, the Selectivity in assay [5] is on record as 180.3.
`CC(C)NC1=NS(=O)(=O)c2cc(F)c(F)cc2N1` showed a 50% inhibitory concentration (IC50) in assay [1] of 0.3 µM. In assay [6], this molecule had an EC50 of 102 µM. For the same molecule, the results for the Release in assay [2], in assay [3] and in assay [4] were 22.9%, 6.1% and 81.6%, respectively. Further, the Selectivity in assay [5] is recorded as 341.3.
`CC1=Nc2ccc(Cl)cc2S(=O)(=O)N1` [DIAZOXIDE]: the Release in assay [2] is reported as 87.5%; in assay [3] it was 73.9%. For the same molecule, in assay [5], the Selectivity was determined as 1.

One may read the IC50 as the concentration that gives 50% inhibition. Lower therefore signals inhibition by little substance. What is called EC50 is the concentration at which the effect is half-maximal.

(Values after ChEMBL document CHEMBL1140343, “3-Alkylamino-4H-1,2,4-benzothiadiazine 1,1-dioxides as ATP-sensitive potassium channel openers: effect of 6,7-disubstitution on potency and tissue selectivity” (J Med Chem, 2005).)
